Converted amounts (≈) assume the structure as drawn.
Experiments:
Format in all cases: functional
Klebsiella pneumoniae [1] = assay: Antibacterial activity against Klebsiella pneumoniae isolate 12-4
In short: (§1)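 MIC determined in vitro by a standard technique and defined as the lowest compound concentration giving complete inhibition of bacterial growth. The Gram-positive and Gram-negative panels were tested alongside gemifloxacin, levofloxacin and ciprofloxacin reference drugs.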

[2] = system: Staphylococcus epidermidis; assay: Antibacterial activity against methicillin-resistant Staphylococcus epidermidis isolate 12-35
In short: (§2)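 MIC determined in vitro by standard techniques, defined as the lowest compound concentration giving complete inhibition of bacterial growth. Gemifloxacin, levofloxacin and ciprofloxacin were tested alongside as reference drugs.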

Staphylococcus aureus [3] = assay: Antibacterial activity against methicillin-sensitive Staphylococcus aureus isolate 12-10; in short: as §1
Escherichia coli [4] = assay: Antibacterial activity against Escherichia coli isolate 12-4; in short: as §1
Staphylococcus aureus [5] = assay: Antibacterial activity against methicillin-resistant Staphylococcus aureus isolate 12-15; in short: as §2
Streptococcus pneumoniae [6] = assay: Antibacterial activity against Streptococcus pneumoniae isolate 12-2; in short: as §1
Pseudomonas aeruginosa [7] = assay: Antibacterial activity against Pseudomonas aeruginosa isolate 12-1; in short: as §1
Escherichia coli [8] = assay: Antibacterial activity against Escherichia coli isolate 12-5; in short: as §1
Klebsiella pneumoniae [9] = assay: Antibacterial activity against extended-spectrum beta-lactamase-producing Klebsiella pneumoniae isolate 12-1; in short: as §1
[10] = system: Staphylococcus epidermidis; assay: Antibacterial activity against methicillin-resistant Staphylococcus epidermidis isolate 12-5; in short: as §2
Pseudomonas aeruginosa [11] = assay: Antibacterial activity against Pseudomonas aeruginosa ATCC 27853; in short: as §1
Klebsiella pneumoniae [12] = assay: Antibacterial activity against extended-spectrum beta-lactamase-producing Klebsiella pneumoniae isolate 12-2; in short: as §1
Escherichia coli [13] = assay: Antibacterial activity against extended-spectrum beta-lactamase-producing Escherichia coli isolate 12-1; in short: as §1
Klebsiella pneumoniae [14] = assay: Antibacterial activity against Klebsiella pneumoniae isolate 12-2; in short: as §1
[15] = system: Staphylococcus epidermidis; assay: Antibacterial activity against methicillin-sensitive Staphylococcus epidermidis isolate 12-2; in short: as §1
Staphylococcus aureus [16] = assay: Antibacterial activity against methicillin-sensitive Staphylococcus aureus isolate 12-7; in short: as §1
[17] = system: Staphylococcus epidermidis; assay: Antibacterial activity against methicillin-sensitive Staphylococcus epidermidis isolate 12-1; in short: as §1
Staphylococcus aureus [18] = assay: Antibacterial activity against methicillin-resistant Staphylococcus aureus isolate 12-13; in short: as §2
Escherichia coli [19] = assay: Antibacterial activity against extended-spectrum beta-lactamase-producing Escherichia coli isolate 12-4; in short: as §1
Streptococcus pneumoniae [20] = assay: Antibacterial activity against Streptococcus pneumoniae isolate 12-5; in short: as §1
Escherichia coli [21] = assay: Antibacterial activity against Escherichia coli isolate 12-1; in short: as §1
[22] = system: Staphylococcus epidermidis; assay: Antibacterial activity against methicillin-sensitive Staphylococcus epidermidis isolate 12-3; in short: as §1
Klebsiella pneumoniae [23] = assay: Antibacterial activity against extended-spectrum beta-lactamase-producing Klebsiella pneumoniae isolate 12-4; in short: as §1
Escherichia coli [24] = assay: Antibacterial activity against Escherichia coli ATCC 25922; in short: as §1
[25] = system: Staphylococcus epidermidis; assay: Antibacterial activity against methicillin-resistant Staphylococcus epidermidis isolate 12-33; in short: as §2
Escherichia coli [26] = assay: Antibacterial activity against extended-spectrum beta-lactamase-producing Escherichia coli isolate 12-2; in short: as §1
Staphylococcus aureus [27] = assay: Antibacterial activity against methicillin-resistant Staphylococcus aureus isolate 12-3; in short: as §2
Pseudomonas aeruginosa [28] = assay: Antibacterial activity against Pseudomonas aeruginosa isolate 12-2; in short: as §1
Staphylococcus aureus [29] = assay: Antibacterial activity against Staphylococcus aureus […]; in short: as §1
Staphylococcus aureus [30] = assay: Antibacterial activity against methicillin-sensitive Staphylococcus aureus isolate 12-6; in short: as §1
Klebsiella pneumoniae [31] = assay: Antibacterial activity against Klebsiella pneumoniae isolate 12-1; in short: as §1

Row | Compound | MIC (Klebsiella pneumoniae [1]) [µg/mL] | MIC [2] [µg/mL] | MIC (Staphylococcus aureus [3]) [µg/mL] | MIC (Escherichia coli [4]) [µg/mL] | MIC (Staphylococcus aureus [5]) [µg/mL] | MIC (Streptococcus pneumoniae [6]) [µg/mL] | MIC (Pseudomonas aeruginosa [7]) [µg/mL] | MIC (Escherichia coli [8]) [µg/mL] | MIC (Klebsiella pneumoniae [9]) [µg/mL] | MIC [10] [µg/mL] | MIC (Pseudomonas aeruginosa [11]) [µg/mL] | MIC (Klebsiella pneumoniae [12]) [µg/mL] | MIC (Escherichia coli [13]) [µg/mL] | MIC (Klebsiella pneumoniae [14]) [µg/mL] | MIC [15] [µg/mL] | MIC (Staphylococcus aureus [16]) [µg/mL] | MIC [17] [µg/mL] | MIC (Staphylococcus aureus [18]) [µg/mL] | MIC (Escherichia coli [19]) [µg/mL] | MIC (Streptococcus pneumoniae [20]) [µg/mL] | other results
1 | CNC1CCN(c2nc3c(cc2F)c(=O)c(C(=O)O)cn3-c2ccc(F)cc2F)C/C1=N\OC (stereo not drawn) | 1 (≈ 2.1 µM) | 0.015 (≈ 0.0316 µM) | 0.03 (≈ 0.0631 µM) | > 128 | 0.03 (≈ 0.0631 µM) | 0.06 (≈ 0.126 µM) | 4 (≈ 8.41 µM) | > 128 | 64 (≈ 135 µM) | 0.015 (≈ 0.0316 µM) | 8 (≈ 16.8 µM) | 32 (≈ 67.3 µM) | > 128 | 1 (≈ 2.1 µM) | 0.5 (≈ 1.05 µM) | 0.06 (≈ 0.126 µM) | 0.125 (≈ 0.263 µM) | 0.03 (≈ 0.0631 µM) | 32 (≈ 67.3 µM) | 0.06 (≈ 0.126 µM) | MIC (Escherichia coli [21]): 8 µg/mL (≈ 16.8 µM); MIC [22]: 0.125 µg/mL (≈ 0.263 µM); MIC (Klebsiella pneumoniae [23]): 1 µg/mL (≈ 2.1 µM); MIC (Escherichia coli [24]): 0.125 µg/mL (≈ 0.263 µM); MIC [25]: 0.015 µg/mL (≈ 0.0316 µM); MIC (Escherichia coli [26]): > 128 µg/mL; MIC (Staphylococcus aureus [27]): 0.03 µg/mL (≈ 0.0631 µM); MIC (Pseudomonas aeruginosa [28]): 8 µg/mL (≈ 16.8 µM); MIC (Staphylococcus aureus [29]): 0.125 µg/mL (≈ 0.263 µM); MIC (Staphylococcus aureus [30]): 0.03 µg/mL (≈ 0.0631 µM); MIC (Klebsiella pneumoniae [31]): 1 µg/mL (≈ 2.1 µM)
2 | CCO/N=C1\CN(c2c(F)cc3c(=O)c(C(=O)O)cn(C4CC4)c3c2OC)CCC1NC (stereo not drawn) | 2 (≈ 4.48 µM) | 1 (≈ 2.24 µM) | 0.125 (≈ 0.28 µM) | > 128 | 0.25 (≈ 0.56 µM) | 0.25 (≈ 0.56 µM) | 16 (≈ 35.8 µM) | > 128 | 32 (≈ 71.7 µM) | 1 (≈ 2.24 µM) | 16 (≈ 35.8 µM) | 32 (≈ 71.7 µM) | > 128 | 4 (≈ 8.96 µM) | 1 (≈ 2.24 µM) | 32 (≈ 71.7 µM) | 0.5 (≈ 1.12 µM) | 0.25 (≈ 0.56 µM) | 32 (≈ 71.7 µM) | 1 (≈ 2.24 µM) | MIC (Escherichia coli [21]): 8 µg/mL (≈ 17.9 µM); MIC [22]: 0.5 µg/mL (≈ 1.12 µM); MIC (Klebsiella pneumoniae [23]): > 128 µg/mL; MIC (Escherichia coli [24]): 16 µg/mL (≈ 35.8 µM); MIC [25]: 1 µg/mL (≈ 2.24 µM); MIC (Escherichia coli [26]): > 128 µg/mL; MIC (Staphylococcus aureus [27]): 0.25 µg/mL (≈ 0.56 µM); MIC (Pseudomonas aeruginosa [28]): 16 µg/mL (≈ 35.8 µM); MIC (Staphylococcus aureus [29]): 0.125 µg/mL (≈ 0.28 µM); MIC (Staphylococcus aureus [30]): 0.25 µg/mL (≈ 0.56 µM); MIC (Klebsiella pneumoniae [31]): 4 µg/mL (≈ 8.96 µM)
3 | CO/N=C1\CN(c2c(F)cc3c(=O)c(C(=O)O)cn(C4CC4)c3c2OC)CCC1N (stereo not drawn) | 0.5 (≈ 1.19 µM) | 0.25 (≈ 0.597 µM) | 0.125 (≈ 0.299 µM) | 128 (≈ 306 µM) | 0.25 (≈ 0.597 µM) | 0.25 (≈ 0.597 µM) | 16 (≈ 38.2 µM) | 64 (≈ 153 µM) | 8 (≈ 19.1 µM) | 0.25 (≈ 0.597 µM) | 4 (≈ 9.56 µM) | 16 (≈ 38.2 µM) | 64 (≈ 153 µM) | 2 (≈ 4.78 µM) | 0.5 (≈ 1.19 µM) | 8 (≈ 19.1 µM) | 0.25 (≈ 0.597 µM) | 0.25 (≈ 0.597 µM) | 16 (≈ 38.2 µM) | 2 (≈ 4.78 µM) | MIC (Escherichia coli [21]): 2 µg/mL (≈ 4.78 µM); MIC [22]: 0.25 µg/mL (≈ 0.597 µM); MIC (Klebsiella pneumoniae [23]): 64 µg/mL (≈ 153 µM); MIC (Escherichia coli [24]): 4 µg/mL (≈ 9.56 µM); MIC [25]: 2 µg/mL (≈ 4.78 µM); MIC (Escherichia coli [26]): 64 µg/mL (≈ 153 µM); MIC (Staphylococcus aureus [27]): 0.25 µg/mL (≈ 0.597 µM); MIC (Pseudomonas aeruginosa [28]): 16 µg/mL (≈ 38.2 µM); MIC (Staphylococcus aureus [29]): 0.06 µg/mL (≈ 0.143 µM); MIC (Staphylococcus aureus [30]): 0.25 µg/mL (≈ 0.597 µM); MIC (Klebsiella pneumoniae [31]): 2 µg/mL (≈ 4.78 µM)

Reference: ChEMBL document CHEMBL2331542, “Synthesis and in vitro antibacterial activity of quinolone/naphthyridone derivatives containing 3-alkoxyimino-4-(methyl)aminopiperidine scaffolds” (2013)
